Reference: ChEMBL document CHEMBL5058577, “EUbOPEN Chemogenomics Library 2 (Multiplex)” (2022)

Test system: U2OS
Assay: Multiplex assay against U2OS
Assay type: toxicity, cell-based
Settings: human
Summary of the method: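 Per cents of healthy-nucleus cells form the tubulin, mitochondrial-mass and membrane-permeability phenotype values. Live cells were stained at seeding with Hoechst33342, BioTracker Green Microtubule Cytoskeleton Dye, MitoTracker Red and Annexin V Alexa Fluor 680. After compound addition they were imaged on a CQ1 microscope at 37°C and 5% CO2, and CellPathfinder machine-learning gating split them into Hoechst high-intensity objects or normal cells, normal cells into healthy, pyknosed or fragmented nuclei, and pyknosed cells into mitotic or apoptotic.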

[1] = 12 h, 1 µM, compound concentration 1 uM, replicate 1
[2] = 12 h, 1 µM, compound concentration 1 uM, replicate 2
[3] = 12 h, 10 µM, compound concentration 10 uM, replicate 1
[4] = 12 h, 10 µM, compound concentration 10 uM, replicate 2
[5] = 24 h, 1 µM, compound concentration 1 uM, replicate 1
[6] = 24 h, 1 µM, compound concentration 1 uM, replicate 2
[7] = 24 h, 10 µM, compound concentration 10 uM, replicate 1
[8] = 24 h, 10 µM, compound concentration 10 uM, replicate 2
[9] = 48 h, 1 µM, compound concentration 1 uM, replicate 1
[10] = 48 h, 1 µM, compound concentration 1 uM, replicate 2
[11] = 48 h, 10 µM, compound concentration 10 uM, replicate 1
[12] = 48 h, 10 µM, compound concentration 10 uM, replicate 2

## O=C(O)CCC/C=C\CC1C(O)CC(O)C1/C=C/C(O)COc1cccc(Cl)c1 (stereo not drawn) [CLOPROSTENOL]
[1]
  Population Apoptotic (%): 77%
  Population Fragmented Nuclei (%): 30%
  Population Healthy Nuclei (%): 60%
  Population Hoechst High Intensity Objects (%): 3%
  Population Membrane Permeable-Phenotype (%): 2%
  Population Mitochondria Different-Phenotype (%): 0%
  Population Mitotic Cells (%): 22%
  Population Normal (%): 96%
  Population Pyknosed Nuclei (%): 9%
  Population Tubulin-Different-Phenotype (%): 1%
  Total Cell Count: 201
[2]
  Population Apoptotic (%): 75%
  Population Fragmented Nuclei (%): 11%
  Population Healthy Nuclei (%): 82%
  Population Hoechst High Intensity Objects (%): 0%
  Population Membrane Permeable-Phenotype (%): 6%
  Population Mitochondria Different-Phenotype (%): 3%
  Population Mitotic Cells (%): 25%
  Population Normal (%): 100%
  Population Pyknosed Nuclei (%): 6%
  Population Tubulin-Different-Phenotype (%): 2%
  Total Cell Count: 129
[3]
  Population Apoptotic (%): 92%
  Population Fragmented Nuclei (%): 28%
  Population Healthy Nuclei (%): 60%
  Population Hoechst High Intensity Objects (%): 2%
  Population Membrane Permeable-Phenotype (%): 8%
  Population Mitochondria Different-Phenotype (%): 1%
  Population Mitotic Cells (%): 7%
  Population Normal (%): 97%
  Population Pyknosed Nuclei (%): 10%
  Population Tubulin-Different-Phenotype (%): 3%
  Total Cell Count: 272
[4]
  Population Apoptotic (%): 45%
  Population Fragmented Nuclei (%): 9%
  Population Healthy Nuclei (%): 81%
  Population Hoechst High Intensity Objects (%): 0%
  Population Membrane Permeable-Phenotype (%): 9%
  Population Mitochondria Different-Phenotype (%): 6%
  Population Mitotic Cells (%): 54%
  Population Normal (%): 100%
  Population Pyknosed Nuclei (%): 8%
  Total Cell Count: 131
[5]
  Population Apoptotic (%): 81%
  Population Fragmented Nuclei (%): 24%
  Population Healthy Nuclei (%): 63%
  Population Hoechst High Intensity Objects (%): 1%
  Population Membrane Permeable-Phenotype (%): 4%
  Population Mitochondria Different-Phenotype (%): 2%
  Population Mitotic Cells (%): 18%
  Population Normal (%): 98%
  Population Pyknosed Nuclei (%): 11%
  Population Tubulin-Different-Phenotype (%): 2%
  Total Cell Count: 237
[6]
  Population Apoptotic (%): 75%
  Population Fragmented Nuclei (%): 15%
  Population Healthy Nuclei (%): 77%
  Population Hoechst High Intensity Objects (%): 0%
  Population Membrane Permeable-Phenotype (%): 6%
  Population Mitotic Cells (%): 25%
  Population Normal (%): 100%
  Population Pyknosed Nuclei (%): 7%
  Population Tubulin-Different-Phenotype (%): 4%
  Total Cell Count: 157
[7]
  Population Apoptotic (%): 90%
  Population Fragmented Nuclei (%): 23%
  Population Healthy Nuclei (%): 66%
  Population Hoechst High Intensity Objects (%): 2%
  Population Membrane Permeable-Phenotype (%): 7%
  Population Mitochondria Different-Phenotype (%): 2%
  Population Mitotic Cells (%): 10%
  Population Normal (%): 97%
  Population Pyknosed Nuclei (%): 10%
  Population Tubulin-Different-Phenotype (%): 3%
  Total Cell Count: 306
[8]
  Population Apoptotic (%): 70%
  Population Fragmented Nuclei (%): 11%
  Population Healthy Nuclei (%): 82%
  Population Hoechst High Intensity Objects (%): 0%
  Population Membrane Permeable-Phenotype (%): 11%
  Population Mitochondria Different-Phenotype (%): 4%
  Population Mitotic Cells (%): 30%
  Population Normal (%): 100%
  Population Pyknosed Nuclei (%): 5%
  Population Tubulin-Different-Phenotype (%): 4%
  Total Cell Count: 177
[9]
  Population Apoptotic (%): 89%
  Population Fragmented Nuclei (%): 20%
  Population Healthy Nuclei (%): 70%
  Population Hoechst High Intensity Objects (%): 1%
  Population Membrane Permeable-Phenotype (%): 2%
  Population Mitochondria Different-Phenotype (%): 1%
  Population Mitotic Cells (%): 10%
  Population Normal (%): 98%
  Population Pyknosed Nuclei (%): 8%
  Population Tubulin-Different-Phenotype (%): 0%
  Total Cell Count: 344
[10]
  Population Apoptotic (%): 81%
  Population Fragmented Nuclei (%): 11%
  Population Healthy Nuclei (%): 81%
  Population Hoechst High Intensity Objects (%): 0%
  Population Membrane Permeable-Phenotype (%): 6%
  Population Mitochondria Different-Phenotype (%): 3%
  Population Mitotic Cells (%): 18%
  Population Normal (%): 99%
  Population Pyknosed Nuclei (%): 7%
  Population Tubulin-Different-Phenotype (%): 2%
  Total Cell Count: 229
[11]
  Population Apoptotic (%): 91%
  Population Fragmented Nuclei (%): 18%
  Population Healthy Nuclei (%): 67%
  Population Hoechst High Intensity Objects (%): 3%
  Population Membrane Permeable-Phenotype (%): 6%
  Population Mitochondria Different-Phenotype (%): 1%
  Population Mitotic Cells (%): 8%
  Population Normal (%): 96%
  Population Pyknosed Nuclei (%): 14%
  Population Tubulin-Different-Phenotype (%): 4%
  Total Cell Count: 396
[12]
  Population Apoptotic (%): 84%
  Population Fragmented Nuclei (%): 12%
  Population Healthy Nuclei (%): 82%
  Population Hoechst High Intensity Objects (%): 2%
  Population Membrane Permeable-Phenotype (%): 10%
  Population Mitochondria Different-Phenotype (%): 2%
  Population Mitotic Cells (%): 15%
  Population Normal (%): 97%
  Population Pyknosed Nuclei (%): 5%
  Total Cell Count: 246

## S=C(NCCCc1c[nH]cn1)NCCCN(Cc1ccc(Cl)c(Cl)c1)c1ccc(Br)cn1
[1]
  Population Apoptotic (%): 75%
  Population Fragmented Nuclei (%): 27%
  Population Healthy Nuclei (%): 63%
  Population Hoechst High Intensity Objects (%): 2%
  Population Membrane Permeable-Phenotype (%): 13%
  Population Mitochondria Different-Phenotype (%): 2%
  Population Mitotic Cells (%): 25%
  Population Normal (%): 97%
  Population Pyknosed Nuclei (%): 9%
  Population Tubulin-Different-Phenotype (%): 6%
  Total Cell Count: 228
[2]
  Population Apoptotic (%): 80%
  Population Fragmented Nuclei (%): 20%
  Population Healthy Nuclei (%): 68%
  Population Hoechst High Intensity Objects (%): 3%
  Population Membrane Permeable-Phenotype (%): 6%
  Population Mitochondria Different-Phenotype (%): 9%
  Population Mitotic Cells (%): 20%
  Population Normal (%): 96%
  Population Pyknosed Nuclei (%): 11%
  Population Tubulin-Different-Phenotype (%): 1%
  Total Cell Count: 93
[3]
  Population Apoptotic (%): 66%
  Population Fragmented Nuclei (%): 27%
  Population Healthy Nuclei (%): 46%
  Population Hoechst High Intensity Objects (%): 6%
  Population Membrane Permeable-Phenotype (%): 86%
  Population Mitochondria Different-Phenotype (%): 26%
  Population Mitotic Cells (%): 33%
  Population Normal (%): 93%
  Population Pyknosed Nuclei (%): 26%
  Population Tubulin-Different-Phenotype (%): 83%
  Total Cell Count: 220
[4]
  Population Apoptotic (%): 58%
  Population Fragmented Nuclei (%): 24%
  Population Hoechst High Intensity Objects (%): 0%
  Population Membrane Permeable-Phenotype (%): 84%
  Population Mitochondria Different-Phenotype (%): 60%
  Population Mitotic Cells (%): 41%
  Population Normal (%): 100%
  Population Pyknosed Nuclei (%): 29%
  Population Tubulin-Different-Phenotype (%): 89%
  Total Cell Count: 82
[5]
  Population Apoptotic (%): 81%
  Population Fragmented Nuclei (%): 22%
  Population Healthy Nuclei (%): 69%
  Population Hoechst High Intensity Objects (%): 3%
  Population Membrane Permeable-Phenotype (%): 11%
  Population Mitochondria Different-Phenotype (%): 3%
  Population Mitotic Cells (%): 18%
  Population Normal (%): 96%
  Population Pyknosed Nuclei (%): 8%
  Population Tubulin-Different-Phenotype (%): 9%
  Total Cell Count: 285
[6]
  Population Apoptotic (%): 100%
  Population Fragmented Nuclei (%): 30%
  Population Healthy Nuclei (%): 65%
  Population Hoechst High Intensity Objects (%): 1%
  Population Membrane Permeable-Phenotype (%): 7%
  Population Mitochondria Different-Phenotype (%): 5%
  Population Mitotic Cells (%): 0%
  Population Normal (%): 98%
  Population Pyknosed Nuclei (%): 4%
  Population Tubulin-Different-Phenotype (%): 3%
  Total Cell Count: 125
[7]
  Population Apoptotic (%): 62%
  Population Fragmented Nuclei (%): 33%
  Population Healthy Nuclei (%): 38%
  Population Hoechst High Intensity Objects (%): 5%
  Population Membrane Permeable-Phenotype (%): 59%
  Population Mitochondria Different-Phenotype (%): 17%
  Population Mitotic Cells (%): 37%
  Population Normal (%): 94%
  Population Pyknosed Nuclei (%): 28%
  Population Tubulin-Different-Phenotype (%): 54%
  Total Cell Count: 227
[8]
  Population Apoptotic (%): 60%
  Population Fragmented Nuclei (%): 29%
  Population Healthy Nuclei (%): 40%
  Population Hoechst High Intensity Objects (%): 2%
  Population Membrane Permeable-Phenotype (%): 77%
  Population Mitochondria Different-Phenotype (%): 32%
  Population Mitotic Cells (%): 39%
  Population Normal (%): 97%
  Population Pyknosed Nuclei (%): 29%
  Population Tubulin-Different-Phenotype (%): 64%
  Total Cell Count: 79
[9]
  Population Apoptotic (%): 83%
  Population Fragmented Nuclei (%): 17%
  Population Healthy Nuclei (%): 74%
  Population Hoechst High Intensity Objects (%): 1%
  Population Membrane Permeable-Phenotype (%): 5%
  Population Mitochondria Different-Phenotype (%): 3%
  Population Mitotic Cells (%): 16%
  Population Normal (%): 98%
  Population Pyknosed Nuclei (%): 7%
  Population Tubulin-Different-Phenotype (%): 2%
  Total Cell Count: 409
[10]
  Population Apoptotic (%): 87%
  Population Fragmented Nuclei (%): 28%
  Population Healthy Nuclei (%): 60%
  Population Hoechst High Intensity Objects (%): 0%
  Population Mitotic Cells (%): 12%
  Population Normal (%): 99%
  Population Pyknosed Nuclei (%): 11%
  Population Tubulin-Different-Phenotype (%): 3%
  Total Cell Count: 211
[11]
  Population Apoptotic (%): 70%
  Population Fragmented Nuclei (%): 43%
  Population Healthy Nuclei (%): 8%
  Population Hoechst High Intensity Objects (%): 21%
  Population Membrane Permeable-Phenotype (%): 46%
  Population Mitochondria Different-Phenotype (%): 20%
  Population Mitotic Cells (%): 29%
  Population Normal (%): 78%
  Population Pyknosed Nuclei (%): 47%
  Population Tubulin-Different-Phenotype (%): 26%
  Total Cell Count: 230
[12]
  Population Apoptotic (%): 73%
  Population Fragmented Nuclei (%): 50%
  Population Healthy Nuclei (%): 15%
  Population Hoechst High Intensity Objects (%): 15%
  Population Membrane Permeable-Phenotype (%): 57%
  Population Mitochondria Different-Phenotype (%): 42%
  Population Mitotic Cells (%): 26%
  Population Normal (%): 84%
  Population Pyknosed Nuclei (%): 33%
  Population Tubulin-Different-Phenotype (%): 57%
  Total Cell Count: 105
